Measurements as given in paper PMC8916014 (Proceedings of the National Academy of Sciences of the …, 2022).

Legend:
[1] = test system: E. coli ATCC25922 with purified LPS from E. coli O111:B4; assay: LPS-mediated antimicrobial block assay; type: cell-based, Escherichia coli; conditions: LPS 25 μg/mL
Summary of the method: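 A virtual-colony count assay gave the fold-change in MBC against E. coli across different concentrations of added purified LPS. Polymyxin B and kanamycin were run as comparators.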

[2] = test system: E. coli ATCC25922 with purified E. coli 70S ribosome; assay: bacterial ribosome-mediated antimicrobial block assay; type: cell-based, Escherichia coli; conditions: 70S ribosome 12.5 nM
Summary of the method: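 MBC fold-change against E. coli with exogenous E. coli 70S ribosome was determined by virtual-colony count assay. Polymyxin B and kanamycin served as comparators. Triplicate experiments were reported as mean ± SD, with one- or two-way ANOVA and Bonferroni correction.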

S. aureus (ATCC 25923) = assay: in vivo efficacy, S. aureus-induced pneumonia; parameters: species or system C57BL/6 mice; conditions: 2 mg/kg intratracheal
[3] = test system: E. coli ATCC25922 outer membrane; assay: outer membrane permeability assay; type: cell-based, Escherichia coli; conditions: E. coli ATCC25922, 1 h treatment, 0.195–100 μM
Summary of the method: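 E. coli ATCC25922 was treated with test compound for 1 h, then probed with NPN. NPN fluorescence intensity served as the measure of outer-membrane permeability and was normalized to relative fluorescence intensity. Experiments were run in triplicate and reported as mean ± SD.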

[4] = test system: K. pneumoniae (ATCC 13883); assay: in vivo efficacy, K. pneumoniae-induced pneumonia; parameters: species or system C57BL/6 mice; conditions: 2 mg/kg intratracheal

Row | Compound | fold change in MBC in presence of LPS [1] | fold change in MBC in presence of E. coli 70S ribosome [2] | efficacy in S. aureus-induced pneumonia (S. aureus (ATCC 25923)) | permeability of bacterial OM (NPN fluorescence) [3] | survival rate [4] [%]
1 | NC[C@H]1O[C@H](O[C@H]2[C@H](O)[C@@H](O[C@H]3O[C@H](CO)[C@@H](O)[C@H](N)[C@H]3O)[C@H](N)C[C@@H]2N)[C@H](O)[C@@H](O)[C@@H]1O [kanamycin] | no effect | antagonized |  |  | 
2 | polymyxin B [PMB] | fourfold | failed to affect activity | ineffective | increased the permeability of bacterial OM in a dose-dependent manner | 100
